Data set [1] has as its system αSyn1–103. The data set can be described thus: Phase separation assay with C-terminally truncated αSyn. The format is biochemical, human. The note with it: 400 μM peptide, DIC images.
Data set [2] deals with T1, αSyn (Homo sapiens, UniProt P37840). In words: ThT/ANS fluorescence assay of spontaneous αSyn aggregation. Format: biochemical. The method in brief: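 αSyn monomer diluted in 10× PBS with 20 μM ThT and 50 μM ANS (from 1 mM stock) and test compound at 0.1–10 mol equiv, prepared on ice. Plate held at 37 °C, cycling 3 min shaking/27 min quiescence. Bottom read: ThT ex 440 nm, ANS ex 380 nm, em 480 nm; three repeats per sample. […].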

The target of data set [3] is T1, αSyn. The data set can be described thus: Phase separation assay of αSyn with peptides. The format is biochemical. The method in brief:
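αSyn monomer dissolved in 10 mM NaOH to neutral pH, filtered, stored at −80 °C as a 400 μM stock. Mixed with 10% PEG in buffer pH 7.5 (DIC series: 20 mM sodium phosphate) and test compound from DMSO stock, 1% DMSO final. αSyn 100 μM unless stated (20–200 μM range); peptide 10–1,000 μM. Incubated 30 min at 4 °C. DIC at room temperature; turbidity at 600 nm, 1 mm cell, Peltier-controlled.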

The nature of data set [4]: Self-assembly and solubility of the peptide itself. The format is physicochemical. As to conditions: microscopy and turbidity measurements, absence of αSyn. The method in brief:
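Test compound alone, without αSyn, added from DMSO stock to 10% PEG buffer at 1% DMSO final, over a range of concentrations. Incubated 30 min at 4 °C. Turbidity read at 600 nm in a 1 mm cell; supernatant fluorescence also measured.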

Where a SMILES comes first, the peptide text is derived from it. Bridges are numbered along the chain shown (N, C = ends).

Results on 1 molecule are retold here after PMC12257511 (Journal of the American Chemical Society, 2025).

Consider `C[C@@H](O)[C@H](NC(=O)[C@H](CCCNC(=N)N)NC(=O)[C@H](Cc1c[nH]c2ccccc12)NC(=O)[C@H](Cc1c[nH]c2ccccc12)NC(=O)[C@H](CCCNC(=N)N)NC(=O)[C@@H]1CCCN1C(=O)[C@H](CCCCN)NC(=O)[C@@H]1CSCC(=O)N[C@@H](Cc2ccc(O)cc2)C(=O)N[C@@H](CCC(N)=O)C(=O)N[C@@H](CCCNC(=N)N)C(=O)N[C@@H](Cc2c[nH]c3ccccc23)C(=O)N1)C(=O)N[C@@H](CS)C(=O)N[C@@H](Cc1ccc(O)cc1)C(=O)N[C@@H](Cc1c[nH]c2ccccc12)C(=O)N[C@@H](CS)C(=O)NCC(=O)N[C@@H](CCCCN)C(=O)N[C@@H](CCCCN)C(=O)N[C@@H](CCCCN)C(N)=O` [FL2] ({CH2CO}-YQRWCKPRWWRTCYWCGKKK-NH2; thioether N-5), for which the “LLPS efficiency with αSyn1–103 (class label in DIC image)” value in data set [1] is reported as “formed aggregates rather than liquid droplets”. Besides, the “ANS fluorescence in the droplets” value in data set [2] (400 μM FL2, 3 h incubation at 37 °C, fluorescence images) is “increase in ANS fluorescence intensity in the droplets”. For the same molecule, in data set [2] (10% PEG in PBS, 0.1 to 10 mol equiv peptide, ThT, 37 °C, three repeats), the “Effect on spontaneous αSyn fibril formation, condition ii” value was “a reduction in both ThT fluorescence intensity and lag time”. Further, the “Maximum ThT and ANS intensity at high peptide concentrations” value in data set [2] (conditions ii and iii) was “decrease of magnitude of ThT signal and increase of ANS intensity”. Moreover, in data set [2] (no PEG, PBS buffer, 0.1 to 10 mol equiv peptide, ThT, 37 °C, three repeats), the “Effect on spontaneous αSyn fibril formation, condition i” value was “no acceleration of the fibril formation of αSyn but rather expanded the lag time”. Besides, the “Temperature-dependent turbidity of the condensates” value in data set [3] (PBS buffer, 400 μM FL2 or 1 mM FD1) was “dissociated to a dispersed monomeric state as the temperature increased”. Further, the “Concentration dependence of droplet formation” value in data set [3] (peptide 10–1,000 μM, 100 μM αSyn, 30 min at 4 °C, turbidity at 600 nm and fluorescence of the dilute phase) is “concentration-dependent increase in droplet formation”. Further, the “Self-assembly of the peptide itself” value in data set [4] is reported as “tends to undergo self-assembly and/or LLPS at high concentrations”.
